We go through four compounds from ChEMBL document CHEMBL4732157, “A theranostic probe of indoleamine 2,3-dioxygenase 1 (IDO1) for small molecule cancer immunotherapy” (Eur J Med Chem, 2021).

Calls of active or inactive are those of the source. No cut-off for these calls is given here.

The target of data set [1] is T1, Indoleamine 2,3-dioxygenase 1 (Homo sapiens, UniProt P14902). The data set is described as follows: Binding affinity to IDO1 in IFNgamma-stimulated human HeLa cells at 3.5 nM measured after 5 mins in presence of IDO1 inhibitor epacadostat by Hoechst staining based confocal fluorescence imaging analysis. The procedure, abridged: (§1)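 Living HeLa cells, either unstimulated or stimulated with IFN-γ (50 ng/mL, 12 h), were stained with Hoechst for 20 min and then with probe for 5 min before confocal imaging in the green channel.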
Target sequence in this assay (P14902 whole entry, looked up): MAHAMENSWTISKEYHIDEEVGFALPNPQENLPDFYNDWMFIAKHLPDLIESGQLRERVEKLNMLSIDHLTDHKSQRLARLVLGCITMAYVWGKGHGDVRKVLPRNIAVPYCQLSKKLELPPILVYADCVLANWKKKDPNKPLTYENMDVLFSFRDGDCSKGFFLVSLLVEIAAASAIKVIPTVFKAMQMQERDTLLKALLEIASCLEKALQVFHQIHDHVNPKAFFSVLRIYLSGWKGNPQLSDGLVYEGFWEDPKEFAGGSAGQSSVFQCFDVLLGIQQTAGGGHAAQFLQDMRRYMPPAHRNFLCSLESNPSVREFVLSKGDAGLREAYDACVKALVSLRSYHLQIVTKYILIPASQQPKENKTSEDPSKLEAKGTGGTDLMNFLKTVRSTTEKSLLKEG

The next data set is filed under the species Homo sapiens. The data set is described as follows: Binding affinity to chymotrypsin (unknown origin) assessed as change in fluorescence intensity at 10 uM measured after 60 mins by fluorescence assay. The procedure, abridged: (§2)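 Selectivity panel: probe was incubated with each enzyme or biomolecule in 10 mM PBS, pH 7.4, containing 1% DMSO, for 60 min at room temperature. Fluorescence intensity was read at 532 nm with excitation at 465 nm.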

The test system of a further data set is Aspergillus oryzae. The data set is described as follows: Binding affinity to oryzae beta-galactosidase assessed as change in fluorescence intensity at 10 uM measured after 60 mins by fluorescence assay. The gist of the method:
as §2

Data set [2] in a line: Binding affinity to GSH assessed as change in fluorescence intensity at 10 uM measured after 60 mins by fluorescence assay. The gist of the method:
as §2

In data set [3] the target is Albumin (Homo sapiens, UniProt P02768). The data set is described as follows: Binding affinity to human serum albumin assessed as change in fluorescence intensity at 10 uM measured after 60 mins by fluorescence assay. In kind it is ADME. To be noted: isolated protein, 1 h. The gist of the method: as §2
Chain of Albumin (Homo sapiens, UniProt P02768) (P02768 whole entry): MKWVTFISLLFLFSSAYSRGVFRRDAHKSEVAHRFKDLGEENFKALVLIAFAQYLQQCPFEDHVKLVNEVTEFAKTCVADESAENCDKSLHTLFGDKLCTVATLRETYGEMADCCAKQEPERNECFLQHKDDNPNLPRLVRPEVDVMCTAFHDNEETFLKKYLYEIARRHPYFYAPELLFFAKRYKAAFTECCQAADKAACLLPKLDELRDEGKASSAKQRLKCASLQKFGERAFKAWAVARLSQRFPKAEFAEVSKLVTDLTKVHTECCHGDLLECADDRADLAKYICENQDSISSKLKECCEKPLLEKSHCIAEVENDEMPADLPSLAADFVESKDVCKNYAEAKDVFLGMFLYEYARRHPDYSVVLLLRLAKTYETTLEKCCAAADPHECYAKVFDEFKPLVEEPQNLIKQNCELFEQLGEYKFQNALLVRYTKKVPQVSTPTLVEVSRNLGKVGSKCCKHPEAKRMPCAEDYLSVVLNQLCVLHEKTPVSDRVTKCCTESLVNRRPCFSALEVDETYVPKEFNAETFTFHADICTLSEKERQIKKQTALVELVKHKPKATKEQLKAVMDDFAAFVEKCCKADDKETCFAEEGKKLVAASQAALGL
The species named for the next data set is Bos taurus. The data set is described as follows: Binding affinity to bovine hemoglobin assessed as change in fluorescence intensity at 10 uM measured after 60 mins by fluorescence assay. The gist of the method: as §2
A further data set has as its target Trypsin (Homo sapiens) (UniProt P07477+P07478+P35030). The data set is described as follows: Binding affinity to trypsin (unknown origin) assessed as change in fluorescence intensity at 10 uM measured after 60 mins by fluorescence assay. The data set is classed as protein assay. The procedure, abridged: as §2
Data set [4] has as its target T1, Indoleamine 2,3-dioxygenase 1. The data set is described as follows: Inhibition of IDO1 in IFNgamma-stimulated human HeLa cells using tryptophan as substrate measured after 48 hrs.
Target sequence in this assay (P14902 whole entry): as the sequence (P14902 whole entry, looked up) above
For a further data set, the system named is Escherichia coli. The data set is described as follows: Binding affinity to Escherichia coli beta-galactosidase assessed as change in fluorescence intensity at 10 uM measured after 60 mins by fluorescence assay. The procedure, abridged:
as §2

Data set [5] has as its target T1, Indoleamine 2,3-dioxygenase 1. The experiment in a line: Binding affinity to IDO1 in IFNgamma-stimulated human HeLa cells at 3.5 nM measured after 5 mins by Hoechst staining based confocal fluorescence imaging analysis. The gist of the method:
as §1
Target sequence in this assay (P14902 whole entry, looked up): as above

Another data set has as its system HeLa. The experiment in a line: Cytotoxicity against human HeLa cells assessed as reduction in cell viability measured after 72 hrs by CCK8 assay. The data set is classed as cell-based. The gist of the method: (§3)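 Log-phase HeLa or CT26 cells were seeded at 6 × 10³ per well and grown 24 h at 37 °C, 5% CO₂. Cells were treated with a concentration series in triplicate for 72 h. Medium was then replaced with medium containing 10% CCK8 and incubated a further 40 min.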

Data set [6] deals with T1, Indoleamine 2,3-dioxygenase 1. The data set is described as follows: Binding affinity to recombinant human IDO1 expressed in Escherichia coli BL21 (DE3) assessed as increase in fluorescence intensity at 10 uM measured after 60 mins by fluorescence assay relative to control. The gist of the method: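 Human IDO1 was expressed in E. coli BL21(DE3), induced with 0.4 mM IPTG at OD600 0.6 for 18 h at 18 °C, then purified on Ni column (0–250 mM imidazole gradient) and gel filtration. Probe was titrated with increasing IDO1 in 10 mM PBS, pH 7.4, 1% DMSO, for 60 min at room temperature. Fluorescence: excitation 465 nm, emission 532 nm. Detection limit was taken at signal-to-noise ratio 3.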
Target sequence in this assay (P14902 whole entry, looked up): as above

For data set [7] the target is unchanged. The data set is described as follows: Inhibition of recombinant human IDO1 expressed in Escherichia coli BL21 (DE3) using tryptophan as substrate.
Target sequence in this assay (P14902 whole entry): as the sequence (P14902 whole entry, looked up) above
Data set [8] has as its system CT26. The data set is described as follows: Cytotoxicity against mouse CT26 cells assessed as reduction in cell viability measured after 72 hrs by CCK8 assay. The data set is classed as cell-based. To be noted: CT26, 72 h. The procedure, abridged:
as §3

Data set [9] in a line: Drug uptake in human HeLa cells at 3.5 nM measured after 5 mins by Hoechst staining based confocal fluorescence imaging analysis. In kind it is ADME, cell-based. To be noted: 0.0035 µM. The gist of the method:
as §1

The target in data set [10] is Albumin (Bos taurus, UniProt P02769). The data set is described as follows: Binding affinity to bovine serum albumin assessed as change in fluorescence intensity at 10 uM measured after 60 mins by fluorescence assay. In kind it is ADME. To be noted: cattle, isolated protein, 1 h. The gist of the method:
as §2

Data set [11] addresses T1, Indoleamine 2,3-dioxygenase 1. The experiment in a line: Binding affinity to IDO1 in IFNgamma-stimulated human HeLa cells at 5 nM measured after 5 mins by Hoechst staining based confocal fluorescence imaging analysis. The procedure, abridged: as §1
Target sequence in this assay (P14902 whole entry, looked up): as above
The test system of data set [12] is CT26. The experiment in a line: Antitumor activity against mouse CT26 cells implanted in BALB/c mouse assessed as tumor growth inhibition at 100 mg/kg, po administered daily for 12 days relative to control. In kind it is functional. To be noted: 288 h, time 12 day, read-out: TGI. The procedure, abridged: (§4)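 Female Balb/c mice, 4–5 weeks old, were inoculated subcutaneously in the right forelimb with 5 × 10⁵ log-phase CT26 cells in RPMI. Once tumors reached about 50 mm³, mice were randomized (n = 5 per group) and dosed orally at 100 mg/kg daily. Tumor length, width and body weight were recorded every other day, with V = ½ab². Mice were sacrificed when control tumors approached 2000 mm³. TGI = (Vcontrol − Vcompound)/Vcontrol at the last day. Data are mean ± SEM; Student's t-test.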

A short description of data set [13]: Toxicity in BALB/c mouse implanted with mouse CT26 cells assessed as loss of body weight at 100 mg/kg, po administered daily for 12 days measured every other day during compound dosing. The data set is classed as organism-based. To be noted: in vivo, 288 h, time 12 day. The gist of the method:
as §4

The target of data set [14] is T1, Indoleamine 2,3-dioxygenase 1. The data set is described as follows: Binding affinity to IDO1 in IFNgamma-stimulated human HeLa cells at 5 nM measured after 5 mins in presence of IDO1 inhibitor epacadostat by Hoechst staining based confocal fluorescence imaging analysis. The procedure, abridged: as §1
Target sequence in this assay (P14902 whole entry, looked up): as above
A short description of data set [15]: Drug uptake in human HeLa cells at 5 nM measured after 5 mins by Hoechst staining based confocal fluorescence imaging analysis. The data set is classed as ADME, cell-based. To be noted: 0.005 µM. The gist of the method:
as §1

Chain of Albumin (Bos taurus, UniProt P02769) (P02769 whole entry): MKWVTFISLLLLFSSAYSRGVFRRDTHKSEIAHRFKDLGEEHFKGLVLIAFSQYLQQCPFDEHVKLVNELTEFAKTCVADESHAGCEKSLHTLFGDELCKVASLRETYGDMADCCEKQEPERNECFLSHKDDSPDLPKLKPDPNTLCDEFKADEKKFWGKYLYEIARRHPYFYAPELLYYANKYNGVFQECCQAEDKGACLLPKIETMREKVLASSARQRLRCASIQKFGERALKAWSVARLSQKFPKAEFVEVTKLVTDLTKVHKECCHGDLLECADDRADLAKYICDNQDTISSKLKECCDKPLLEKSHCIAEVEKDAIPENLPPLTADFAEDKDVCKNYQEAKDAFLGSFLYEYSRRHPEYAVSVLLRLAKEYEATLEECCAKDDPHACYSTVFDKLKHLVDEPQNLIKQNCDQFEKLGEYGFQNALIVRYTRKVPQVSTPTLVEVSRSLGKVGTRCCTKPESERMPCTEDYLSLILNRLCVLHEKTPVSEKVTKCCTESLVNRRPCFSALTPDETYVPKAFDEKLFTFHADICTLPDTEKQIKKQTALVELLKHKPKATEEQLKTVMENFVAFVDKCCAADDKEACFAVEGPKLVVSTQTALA

A word on the IC50: it is the concentration at which inhibition is half-maximal. Regarding `O=[N+]([O-])c1ccc(NCCNc2nonc2/C(=N/O)Nc2ccc(F)c(Br)c2)c2nonc12`, the outcome (in data set [1]; in the data set listed under Homo sapiens; with Aspergillus oryzae; in [2]; in the data set filed under Bos taurus; on Trypsin (Homo sapiens)) was inactive. Also, the outcome with Escherichia coli was inactive. Besides, the Activity result at Albumin [3] and on Albumin [10] was “Not Active” in each case. Besides, the IC50 was 0.015 µM in data set [4], above 100 µM with HeLa, 0.028 µM in data set [7] and above 100 µM in the data set with CT26 [8]. Moreover, the outcome in data set [5] and in data set [6] was Active. Further, the Drug uptake entry in data set [9] is listed as “Not Active”.
`O=C(CNc1ccc([N+](=O)[O-])c2nonc12)NCCNc1nonc1/C(=N/O)Nc1ccc(F)c(Br)c1`: the result (in the data set filed under Homo sapiens; in the data set with Aspergillus oryzae; in data set [2]; in the data set listed under Bos taurus; on Trypsin (Homo sapiens); in the data set with Escherichia coli) was inactive. Further, the result in data set [6] and in data set [11] was inactive. Besides, the Activity result at Albumin [3] and on Albumin [10] was “Not Active” throughout. The IC50 in [4] was above 5 µM; in the data set on HeLa it was above 100 µM; in data set [7] it was 1.32 µM; with CT26 [8] it was above 100 µM.
On to `NS(=O)(=O)NCCNc1nonc1/C(=N/O)Nc1ccc(F)c(Br)c1` [EPACADOSTAT], for which the inhibition in vivo at 100 mg/kg in the data set on CT26 [12] was determined as 49%. Also, the IC50 with HeLa and in the data set on CT26 [8] was above 100 µM each time.
`O=C(CCNc1ccc([N+](=O)[O-])c2nonc12)NCCNc1nonc1/C(=N/O)Nc1ccc(F)c(Br)c1`: the inhibition in vivo at 100 mg/kg in the data set with CT26 [12] came to 46%. Besides, the result (in the data set filed under Homo sapiens; in the data set with Aspergillus oryzae; in data set [2]; in the data set listed under Bos taurus; at Trypsin (Homo sapiens); in data set [14]) was inactive. Besides, the result in the data set on Escherichia coli was inactive. For the same compound, the Activity entry at Albumin [3] is listed as “Not Active”; in data set [13], “Non-Toxic”; at Albumin [10], “Not Active”. The IC50 in data set [4] is 0.01 µM; in the data set with HeLa, above 100 µM; in data set [7] it was 0.012 µM; in the data set on CT26 [8], above 100 µM. The Drug uptake entry in data set [15] is “Not Active”. In addition, the fold change (FC) in [6] came out at 5. In addition, in data set [11], the result was Active.
